Experimental data taken from ChEMBL document CHEMBL1275347, “New fluoro derivatives of the pyrazolo[5,1-c][1,2,4]benzotriazine 5-oxide system: evaluation of fluorine binding properties in the benzodiazepine site on γ-aminobutyrric acid type A (GABA(A)) receptor. Design, synthesis, biological, and molecular modeling investigation” (J Med Chem, 2010).
The source made the active and inactive calls. No cut-off for these calls is given here.

Legend:
[1] = Displacement of [3H]Ro15-1788 from GABA(A) receptor benzodiazepine site in bovine brain membrane; format: cell membranes, Bos taurus
Outline: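 Bovine cerebral cortex membranes were diluted in 50 mM Tris-citrate pH 7.4 and used for [3H]Ro15-1788 displacement, with at least six test concentrations. Five experiments were run in triplicate. IC50 came from iterative curve fitting and Ki from Cheng-Prusoff, reported as mean ± SEM. Ki was derived only where inhibition at 10 μM exceeded 80%.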

[2] = species: Bos taurus; experiment: Displacement of [3H]Ro15-1788 from GABA(A) receptor benzodiazepine site in bovine brain membrane at 10 uM; format: cell membranes
Outline: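 Percent inhibition of specific [3H]Ro15-1788 binding to bovine cerebral cortex membranes in 50 mM Tris-citrate pH 7.4, measured with test compound at 10 μM.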

[3] = tested on: Mus musculus; experiment: Anticonvulsant activity in CD1 albino mouse assessed as protection against pentylenetetrazole-induced shock and convulsion at 10 mg/kg, ip treated after 30 mins of pentylenetetrazole measured for 30 mins; format: functional; conditions: route intraperitoneal
[4] = tested on: Mus musculus; experiment: Effect on learning and memory process in CD1 albino mouse assessed as improvement in retention latency at 3 mg/kg, po after 24 hrs by passive avoidance test; format: functional, organism-based; design: dose 3 mg/kg
Outline: (§1)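 Passive avoidance test in male CD-1 mice. Compounds were given po 30 min before training, and retention latency was tested 24 h later. n = 9-11 per group, mean ± SEM.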

[5] = tested on: Mus musculus; experiment: Effect on learning and memory process in CD1 albino mouse assessed as improvement in retention latency at 30 mg/kg, po after 24 hrs by passive avoidance test; format: functional, organism-based; design: dose 30 mg/kg; outline: as §1
[6] = tested on: Mus musculus; experiment: Effect on learning and memory process in CD1 albino mouse assessed as improvement in retention latency at 10 mg/kg, po after 24 hrs by passive avoidance test; format: functional, organism-based; design: dose 10 mg/kg; outline: as §1
[7] = tested on: Mus musculus; experiment: Anxiolytic activity in CD1 albino mouse at 10 mg/kg, po by light/dark box test; format: functional, organism-based; design: dose 10 mg/kg
Outline: (§2)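 Male CD-1 mice dosed po in 1% CMC 30 min before the light-dark box test. Each mouse was placed in the centre of the lit area facing away from the dark side and explored for 5 min. Transfers between compartments and time spent in the light were scored. n = 9-10 per group, mean ± SEM.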

[8] = tested on: Mus musculus; experiment: Effect on duration of loss of righting reflex in ethanol-induced in CD1 albino mouse at 3 mg/kg, po preincubated 30 mins before ethanol challenge; format: functional, organism-based; design: dose 3 mg/kg
Outline: (§3)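 Male CD-1 mice given compound po in 1% carboxymethylcellulose 30 min before ethanol (4 g/kg ip). Sleep time is the duration of loss of righting reflex, capped at 210 min. Values are mean ± SEM of treated mice.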

[9] = tested on: Mus musculus; experiment: Anxiolytic activity in CD1 albino mouse assessed as sleeping time at 10 mg/kg, po pretreated 30 mins before test; format: functional; outline: as §3
[10] = tested on: Mus musculus; experiment: Toxicity in CD1 albino mouse assessed as myorelaxant activity over 35 mins at 10 mg/kg, po by grip-strength meter assay; format: organism-based; design: dose 10 mg/kg, route oral; conditions: in vivo
Outline: (§4)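 Grip-strength meter test in male CD-1 mice given compound po in 1% CMC 30 min before testing. Grip force was read in g at 35 min. Values are mean ± SEM.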

[11] = tested on: Mus musculus; experiment: Anxiolytic activity in CD1 albino mouse at 3 mg/kg, po by light/dark box test; format: functional, organism-based; design: dose 3 mg/kg; outline: as §2
[12] = tested on: Mus musculus; experiment: Toxicity in CD1 albino mouse assessed as myorelaxant activity over 35 mins at 30 mg/kg, po by grip-strength meter assay; format: organism-based; design: dose 30 mg/kg, route oral; conditions: in vivo; outline: as §4
[13] = tested on: Mus musculus; experiment: Toxicity in CD1 albino mouse assessed as number of falls from rod over 30 seconds at 10 mg/kg, po after 25 mins of drug administration by rotarod test; format: organism-based; design: dose 10 mg/kg, route oral; conditions: in vivo
Outline: (§5)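 Rota-rod test in male CD-1 mice dosed po in 1% CMC. Falls from the rod were counted over 30 s, 25 min after dosing. Methods give the rod speed as 24 rpm; the table gives 16 rpm. Values are mean ± SEM.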

[14] = tested on: Mus musculus; experiment: Anxiolytic activity in CD1 albino mouse assessed as sleeping time at 3 mg/kg, po pretreated 30 mins before test; format: functional; outline: as §3
[15] = tested on: Mus musculus; experiment: Toxicity in CD1 albino mouse assessed as number of falls from rod over 30 seconds at 30 mg/kg, po after 25 mins of drug administration by rotarod test; format: organism-based; design: dose 30 mg/kg, route oral; conditions: in vivo; outline: as §5
[16] = tested on: Mus musculus; experiment: Effect on duration of loss of righting reflex in ethanol-induced in CD1 albino mouse at 10 mg/kg, po preincubated 30 mins before ethanol challenge; format: functional, organism-based; design: dose 10 mg/kg; outline: as §3
[17] = tested on: Mus musculus; experiment: Anticonvulsant activity in CD1 albino mouse assessed as protection against pentylenetetrazole-induced shock and convulsion at 30 mg/kg, ip treated after 30 mins of pentylenetetrazole measured for 30 mins; format: functional; conditions: route intraperitoneal
[18] = tested on: Mus musculus; experiment: Toxicity in CD1 albino mouse at 10 mg/kg, po in presence of 100 mg/kg, po flumazenil; format: organism-based; conditions: in vivo
[19] = tested on: Mus musculus; experiment: Anxiolytic activity in CD1 albino mouse at 30 mg/kg, po by light/dark box test; format: functional, organism-based; design: dose 30 mg/kg; outline: as §2
[20] = tested on: Mus musculus; experiment: Anxiolytic activity in CD1 albino mouse assessed as sleeping time at 0.3 mg/kg, ip pretreated 20 mins before test; format: functional; conditions: route intraperitoneal
Outline: (§6)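 Male CD-1 mice given diazepam ip (suspended in 1% carboxymethylcellulose) 20 min before test. Ethanol 4 g/kg ip injected […]; duration of loss of righting reflex taken as sleep time, capped at 210 min. Mean ± SEM; ANOVA with Scheffe post hoc test versus 1% CMC controls.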

[21] = tested on: Mus musculus; experiment: Anxiolytic activity in CD1 albino mouse assessed as sleeping time at 1 mg/kg, ip pretreated 20 mins before test; format: functional; conditions: route intraperitoneal; outline: as §6
[22] = tested on: Mus musculus; experiment: Effect on learning and memory process in CD1 albino mouse assessed as improvement in retention latency at 100 mg/kg, po after 24 hrs by passive avoidance test; format: functional, organism-based; design: dose 100 mg/kg
Outline: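 Passive avoidance in male CD-1 mice; flumazenil suspended in 1% carboxymethylcellulose, dosed 30 min before training; retention test 24 h later, retention latency recorded. 9-11 mice per group; mean ± SEM versus control.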

[23] = tested on: Mus musculus; experiment: Anxiolytic activity in CD1 albino mouse at 10 mg/kg, po by light/dark box test in presence of 100 mg/kg, po flumazenil; format: functional, organism-based

Structure (SMILES): O=C(OCc1cccs1)c1cnn2c1nnc1ccc(OC(F)F)cc12
- Ki [1]: 1.04 nM

Structure (SMILES): [O-][n+]1nc2c(F)cnn2c2cc(Cl)ccc21
- inhibition [2]: 50%

Structure (SMILES): COc1ccccc1COc1ccc2c(c1)n1ncc(F)c1n[n+]2[O-]
- Ki [1]: 3.19 nM

Structure (SMILES): [O-][n+]1nc2c(-c3ccsc3)cnn2c2cc(C(F)(F)F)ccc21
- Ki [1]: 192 nM

Structure (SMILES): CCOC(=O)c1cnn2c1n[n+]([O-])c1ccc(C(F)(F)F)cc12
- Ki [1]: 316 nM

Structure (SMILES): O=C(OCc1cccs1)c1cnn2c1n[n+]([O-])c1cc(C(F)(F)F)ccc12
- inhibition [2]: 34%

Structure (SMILES): [O-][n+]1nc2c(I)cnn2c2cc(OC(F)F)ccc21
- Activity [3]: 0%
- Activity [4]: inactive
- Activity [5]: inactive
- Ki [1]: 2.47 nM
- Activity [6]: inactive
- Activity [7]: Active

Structure (SMILES): FC(F)Oc1ccc2nnc3c(I)cnn3c2c1
- Ki [1]: 5.01 nM

Structure (SMILES): [O-][n+]1nc2c(-c3ccoc3)cnn2c2cc(C(F)(F)F)ccc21
- Ki [1]: 112 nM

Structure (SMILES): [O-][n+]1nc2c(F)cnn2c2cc(OCc3ccco3)ccc21
- Ki [1]: 129 nM

Structure (SMILES): [O-][n+]1nc2c(-c3cccs3)cnn2c2cc(C(F)(F)F)ccc21
- Ki [1]: 57 nM

Structure (SMILES): [O-][n+]1nc2c(Br)cnn2c2ccc(C(F)(F)F)cc21
- inhibition [2]: 38%

Structure (SMILES): O=C(OCc1cccs1)c1cnn2c1n[n+]([O-])c1ccc(C(F)(F)F)cc12
- Activity [3]: 0%
- Activity [8]: inactive
- Activity [4]: Active
- Time [9]: 40.8 s
- Activity [10]: 52.6 g
- Activity [11]: Active
- Activity [12]: 57.9 g
- Ki [1]: 10 nM
- Activity [13]: 0.1
- Time [14]: 48.6 s
- Activity [15]: 0.2
- Activity [6]: Active
- Activity [16]: inactive
- Activity [17]: 0%
- Activity [7]: Active
- Activity [18]: Non-toxic
- Activity [19]: Active

Structure (SMILES): CN1C(=O)CN=C(c2ccccc2)c2cc(Cl)ccc21 [DIAZEPAM]
- Time [20]: 134.5 s
- Ki [1]: 10 nM
- Time [21]: 14.5 s

Structure (SMILES): [O-][n+]1nc2c(Br)cnn2c2cc(C(F)(F)F)ccc21
- Ki [1]: 139 nM

Structure (SMILES): COc1ccccc1C(=O)c1cnn2c1n[n+]([O-])c1ccc(C(F)(F)F)cc12
- Ki [1]: 1540 nM

Structure (SMILES): [O-][n+]1nc2c(F)cnn2c2cc(OCc3cccs3)ccc21
- Ki [1]: 93.3 nM

Structure (SMILES): CCOC(=O)c1ncn2c1CN(C)C(=O)c1cc(F)ccc1-2
- Activity [22]: Active

Structure (SMILES): CCOC(=O)c1cnn2c1n[n+]([O-])c1cc(C(F)(F)F)ccc12
- inhibition [2]: 3%

Structure (SMILES): O=C(c1cccs1)c1cnn2c1n[n+]([O-])c1ccc(C(F)(F)F)cc12
- Ki [1]: 164 nM

Structure (SMILES): COc1ccccc1COC(=O)c1cnn2c1n[n+]([O-])c1cc(C(F)(F)F)ccc12
- inhibition [2]: 38%

Structure (SMILES): [O-][n+]1nc2c(Cl)cnn2c2cc(C(F)(F)F)ccc21
- Ki [1]: 175 nM

Structure (SMILES): [O-][n+]1nc2c(I)cnn2c2cc(C(F)(F)F)ccc21
- Ki [1]: 18 nM

Structure (SMILES): [O-][n+]1nc2c(F)cnn2c2cc(OCc3ccccc3OC(F)(F)F)ccc21
- inhibition [2]: 27%

Structure (SMILES): [O-][n+]1nc2c(F)cnn2c2cc(OCc3ccncc3)ccc21
- Ki [1]: 381 nM

Structure (SMILES): CCOC(=O)c1cnn2c1nnc1ccc(OC(F)F)cc12
- Ki [1]: 51.7 nM

Structure (SMILES): C#CCOc1ccc2c(c1)n1ncc(F)c1n[n+]2[O-]
- Ki [1]: 268 nM

Structure (SMILES): COc1ccccc1COC(=O)c1cnn2c1n[n+]([O-])c1ccc(C(F)(F)F)cc12
- Activity [3]: 0%
- Activity [8]: inactive
- Time [9]: 54.3 s
- Activity [10]: 51.7 g
- Activity [23]: inactive
- Activity [12]: 48.5 g
- Ki [1]: 5.8 nM
- Activity [13]: 0.2
- Time [14]: 36.2 s
- Activity [15]: 0.2
- Activity [6]: inactive
- Activity [16]: inactive
- Activity [17]: 0%
- Activity [7]: Active

Structure (SMILES): CCOC(=O)c1cnn2c1n[n+]([O-])c1ccc(OC(F)F)cc12
- Ki [1]: 5.75 nM
